Most compounds without a hit are left out; they make up all but 2.8% or so of the library.
JMJD2C inh: inhibitors of GASC-1 histone demethylase, primary screen, biochemical, fluorescence, DELFIA europium. GST-JMJD2C(1-420) H3K9me3 demethylation. inhibition, % at 2.35 µM. 0.069% of 330,000 active. AID 2099, 2009;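 active = more than half of a compound's replicate wells show inhibition beyond 50%, single wells judged on their own value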;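 note: signal counts dimethyl H3K9 product captured on neutravidin plate; 0% = median of DMSO wells and 100% = 0.3 times that DMSO median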
Rtt109 Vps75: inhibitors of C. albicans Rtt109/Vps75 HAT, primary screen, biochemical, ThioGlo CoA-SH fluorescence, plate reader; purified Rtt109/Vps75, 4 h; Histone acetyltransferase RTT109 (Candida albicans (strain SC5314 / ATCC MYA-2876)), …; AID 540336, 2011; 0.16% of 330,000 active; inhibition, % at 34.9 µM;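 active = inhibition of at least 50% in every replicate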
Target sequence (Q5AAJ8 whole entry, looked up): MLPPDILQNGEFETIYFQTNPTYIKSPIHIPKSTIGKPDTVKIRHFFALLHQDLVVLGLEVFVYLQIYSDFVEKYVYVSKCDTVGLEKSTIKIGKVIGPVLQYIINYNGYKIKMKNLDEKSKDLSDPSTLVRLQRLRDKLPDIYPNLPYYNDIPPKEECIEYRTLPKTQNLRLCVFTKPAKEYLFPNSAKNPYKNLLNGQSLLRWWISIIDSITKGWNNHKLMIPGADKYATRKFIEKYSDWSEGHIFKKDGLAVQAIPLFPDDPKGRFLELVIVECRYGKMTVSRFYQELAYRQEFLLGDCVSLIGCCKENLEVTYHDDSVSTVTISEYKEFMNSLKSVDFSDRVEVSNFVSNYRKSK
T cell modulator: modulators of CD8 T cell-vesicle binding, primary screen, mouse 2C CD8+ T cells, flow cytometry | 2C CD8+ T cell-vesicle binding; active compounds read low | response (vesicle binding), % at 7 µM | 0.068% of 330,000 active | AID 2052, 2009;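 active = response, share of CD8 T cells binding vesicles, and their 90th percentile fluorescence all below set limits, cut at about 80% in these data, passing the limit was not always enough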;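 note: values below 100% mean blocked vesicle binding to the CD8+ T cells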
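material = purified 2C TCR transgenic mouse naive CD8+ T cells | controls = Unloaded micro-vesicles (low), QL9 vesicles with 0.7% DMSO (high) | detection = cytometric PE anti-B7-1 and Alexa647 anti-CD8 signals after 1% paraformaldehyde fixation | incubation = binding step 1.5 h, 37 °C, antibody labelling 20 min, ice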
NR3A LBD binder: binders of NR3A ligand-binding domain, primary screen, biophysical, differential scanning fluorimetry, uHTS | Tm shift relative to glycine control, % at 25 µM | NR3A LBD differential scanning fluorimetry, Tm shift; 0% = protein alone, 100% = glycine-bound protein | Glutamate receptor ionotropic, NMDA 3A (GRIN3A) ligand-binding domain | 2.5% of 340,000 active;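 active = melting temperature shift of at least 10% of the positive control shift, at one fixed dose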
An asterisk follows results filed as active; / = no result shown.

SMILES | JMJD2C inh | Rtt109 Vps75 | T cell modulator | NR3A LBD binder
Cc1ccc(-c2csc(N(CCO)CCCn3c(C(F)(F)F)nc4cc(C(F)(F)F)ccc43)n2)cc1 | -0.7 | 2.7 | 298.3 | 18.6*
CC(=O)Nc1ccc(C(=O)COC(=O)CCc2ccccc2)c(F)c1 | 8.2 | 2.0 | 373.9 | 0.5
COc1ccc(C(N)=S)cc1 | -5.3 | 1.4 | 522.2 | 28.9*
O=C(/C=C/c1ccc(F)cc1)Nc1cccc(S(=O)(=O)N2CCOCC2)c1 | 2.5 | -0.8 | 344.7 | -4.8
O=C(/C=C\c1ccco1)Nc1nc(-c2ccccc2)cs1 | -1.7 | 1.3 | 105.7 | -8.2
O=c1cc(-c2ccc(O)c(O)c2)oc2cc(O)c([C@@H]3O[C@H](CO)[C@@H](O)[C@H](O)[C@H]3O)c(O)c12 | -38.3 | 5.0 | 418.1 | 18.5*
NC(=O)COC(=O)c1cccc(NS(=O)(=O)/C=C/c2ccccc2)c1 | 11.1 | 2.3 | 357.7 | 11.6*
Nc1nc(/C=C/c2cccnc2)nc(-c2ccccc2O)n1 | 4.6 | -3.2 | 124.8 | 0.6
CC(OC(=O)Cc1ccccc1[N+](=O)[O-])C(=O)NC(=O)NC1CCCCC1 (stereo not given) | -0.4 | -5.9 | 266.9 | 0.5
CC(=NN1CC(=O)NC1=O)c1ccc([N+](=O)[O-])o1 | / | -0.8 | / | -5.9
Cn1c(SCC(=O)Nc2cccc(F)c2)nnc1-c1cc2ccccc2o1 | 4.6 | -19.5 | 200.4 | 11.0*
Cc1ccc(N(CN2C(=O)C3C4CCC(C4)C3C2=O)C(=O)c2ccco2)cc1 (stereo not given) | -1.2 | -1.0 | 373.0 | 2.0
Cc1[nH][nH]c(=O)c1C(c1c(C)[nH][nH]c1=O)c1cn(Cc2cccc3ccccc23)c2ccccc12 | 68.1* | 9.0 | 150.0 | -12.2
Cc1ccc(N=C2SC(C(=O)Nc3ccc(OC(F)(F)F)cc3)C(N)=C2C(=O)Nc2c(C)cc(C)cc2C)cc1 (stereo not given) | 7.5 | 3.0 | 493.7 | 35.5*
C=CC[C@@H](Cc1ccc(F)cc1)C(=O)OC[C@@H]1CCCN1C(=O)[C@H](CC=C)CC(=O)NCCO | 3.6 | 0.7 | 440.7 | 1.3
CCOC(=O)Nc1ccc(N2CCOCC2)c(S(=O)(=O)Nc2ccc(Cl)cc2)c1 | 9.7 | / | 558.2 | -4.8
O=C(N/N=C/c1cccc2ccccc12)c1cccs1 | -0.1 | 3.0 | 182.5 | -3.8
NNc1nc(-c2ccccc2)nc2sc3c(c12)CCCC3 | -5.1 | 0.1 | 265.5 | 0.2
O=C(CCl)Nc1cc(-c2ccccc2)nn1-c1ccccc1 | 1.2 | 3.3 | 907.0 | 5.0

Screens deposited in PubChem BioAssay by several laboratories.
